Source: ChEMBL document CHEMBL4350995, “Synthesis and antiproliferative activity of culicinin D analogues containing simplified AHMOD-based residues” (Eur J Med Chem, 2019)
pIC50: −log10 of the molar value. Numbered stars: 1 amine (or outer) side, 2 acyl side, 3 side chain; on linkers, the order of the positions; unused ones are H or OH. Square brackets hold non-standard residues; d marks the D form. Peptide text beside a SMILES is read from it. * marks the point of attachment. X3 = CCC(=O)C[C@@H](O)C[C@@H](C)C[C@H](N[*:1])C(=O)[*:2]; X8 = CCC(=O)C[C@H](O)C[C@@H](C)C[C@H](N[*:1])C(=O)[*:2]; X2 = CCCC[C@@H](O)C[C@@H](C)C[C@H](N[*:1])C(=O)[*:2]; X6 = CCCC[C@H](O)C[C@@H](C)C[C@H](N[*:1])C(=O)[*:2]; X4 = CCCCCCCC[C@@H](C)C[C@H](N[*:1])C(=O)[*:2]; Nva(5-pentanoyl) = CCCCC(=O)CCC[C@H](N)C(=O)O; X1 = CCCCCC[C@@H](C)C[C@H](N[*:1])C(=O)[*:2]; NH((S)CH(Me)CH2NHC2H4OH) = C[C@@H](CNCCO)N*; X9 = CCC(=O)CC(O)CCC[C@H](N[*:1])C(=O)[*:2]; X5 = CCCCCCC(=O)CCC[C@H](N[*:1])C(=O)[*:2]; Gly(decyl) = CCCCCCCCCC[C@H](N)C(=O)O; X7 = O=C([C@H](CCCCO)N[*:1])[*:2]; Aoc(2) = CCCCCC[C@H](N)C(=O)O; hSer = N[C@@H](CCO)C(=O)O; Aib = CC(C)(N)C(=O)O; Butyryl = CCCC(=O)*; βAla = NCCC(=O)O

What was measured:
Format in all cases: functional, cell-based
[1] = system: NCI-H460; experiment: Antiproliferative activity against human NCI-H460 cells incubated for 5 days by SRB assay; details: NCI-H460, 120 h
Summary of the method: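 Cultured in alpha MEM + 5% FCS, 37 °C, 5% CO2; STR-authenticated, <3 months passage. Seeded at 300 cells/well and attached overnight, then given duplicate 3-fold serial dilutions of peptide (30 mM DMSO stock) for 5 days. Read-out was sulphorhodamine B staining. IC50 was interpolated from a 4-parameter logistic fit versus peptide-free controls. Values are mean ± SEM of 2–3 independent experiments.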

[2] = system: MDA-MB-468; experiment: Antiproliferative activity against human MDA-MB-468 cells incubated for 5 days by SRB assay; details: MDA-MB-468, 120 h
Summary of the method: (§1)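 STR-authenticated cells, <3 months passage, in DMEM + 10% FCS at 37 °C, 5% CO2, were seeded at 2000 cells/well and attached overnight. They were then exposed in duplicate to 3-fold serial dilutions from a 30 mM DMSO stock for 5 days. Staining was with sulphorhodamine B. IC50 was interpolated from 4-parameter logistic fits versus peptide-free controls on the same plate. Values are mean ± SEM, n = 2–3 independent experiments.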

[3] = system: SK-BR-3; experiment: Antiproliferative activity against human SKBR3 cells incubated for 5 days by SRB assay; details: SK-BR-3, 120 h; summary of the method: as §1
[4] = system: T47D; experiment: Antiproliferative activity against human T47D cells incubated for 5 days by SRB assay; details: 120 h
Summary of the method: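 Cells were grown in RPMI + 10% FCS (37 °C, 5% CO2, STR-authenticated, <3 months passage) and seeded at 1500 cells/well. After overnight attachment they received 3-fold serial dilutions (30 mM DMSO stock) in duplicate for 5 days. Total cells were measured by sulphorhodamine B staining. IC50 was interpolated from a 4-parameter logistic fit against same-plate untreated controls. Values are mean ± SEM, n = 2–3.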

| SMILES | pIC50 [1] | pIC50 [2] | pIC50 [3] | pIC50 [4] |
| --- | --- | --- | --- | --- |
| CCCCCC[C@@H](C)C[C@H](NC(=O)C(C)(C)NC(=O)C(C)(C)NC(=O)[C@H](CCCCN)NC(=O)[C@@H]1CCCN1C(=O)CCC)C(=O)N[C@@H](CC(C)C)C(=O)NC(C)(C)C(=O)N[C@@H](CC(C)C)C(=O)NCCC(=O)N[C@@H](C)CNCCO (Butyryl-PK[Aib][Aib][X1]L[Aib]L[βAla]-{NH((S)CH(Me)CH2NHC2H4OH)}) | < 6.00 | < 6.00 | < 6.00 | < 6.00 |
| CCCCCC[C@@H](C)C[C@H](NC(=O)C(C)(C)NC(=O)C(C)(C)NC(=O)[C@H](CC(C)C)NC(=O)[C@@H]1CCCN1C(=O)CCC)C(=O)N[C@@H](CC(C)C)C(=O)NC(C)(C)C(=O)N[C@@H](CC(C)C)C(=O)NCCC(=O)N[C@@H](C)CNCCO (Butyryl-PL[Aib][Aib][X1]L[Aib]L[βAla]-{NH((S)CH(Me)CH2NHC2H4OH)}) | 6.89 | 7.05 | 6.55 | 7.15 |
| CCCCCC[C@@H](C)C[C@H](NC(=O)C(C)(C)NC(=O)C(C)(C)NC(=O)[C@H](CO)NC(=O)[C@@H]1CCCN1C(=O)CCC)C(=O)N[C@@H](CC(C)C)C(=O)NC(C)(C)C(=O)N[C@@H](CC(C)C)C(=O)NCCC(=O)N[C@@H](C)CNCCO (Butyryl-PS[Aib][Aib][X1]L[Aib]L[βAla]-{NH((S)CH(Me)CH2NHC2H4OH)}) | 6.90 | 7.13 | < 6.30 | 7.18 |
| CCCCCC[C@@H](C)C[C@H](NC(=O)C(C)(C)NC(=O)C(C)(C)NC(=O)[C@H](CCCCCC)NC(=O)[C@@H]1CCCN1C(=O)CCC)C(=O)N[C@@H](CC(C)C)C(=O)NC(C)(C)C(=O)N[C@@H](CC(C)C)C(=O)NCCC(=O)N[C@@H](C)CNCCO (Butyryl-P[Aoc(2)][Aib][Aib][X1]L[Aib]L[βAla]-{NH((S)CH(Me)CH2NHC2H4OH)}) | 6.72 | 6.85 | 6.62 | 6.77 |
| CCCCCCCCCC[C@H](NC(=O)[C@@H]1CCCN1C(=O)CCC)C(=O)NC(C)(C)C(=O)NC(C)(C)C(=O)N[C@@H](C[C@H](C)CCCCCC)C(=O)N[C@@H](CC(C)C)C(=O)NC(C)(C)C(=O)N[C@@H](CC(C)C)C(=O)NCCC(=O)N[C@@H](C)CNCCO (Butyryl-P[Gly(decyl)][Aib][Aib][X1]L[Aib]L[βAla]-{NH((S)CH(Me)CH2NHC2H4OH)}) | 6.42 | 7.23 | 6.55 | 6.63 |
| CCCCCC[C@@H](C)C[C@H](NC(=O)C(C)(C)NC(=O)C(C)(C)NC(=O)[C@H](CCCC(=O)CCCC)NC(=O)[C@@H]1CCCN1C(=O)CCC)C(=O)N[C@@H](CC(C)C)C(=O)NC(C)(C)C(=O)N[C@@H](CC(C)C)C(=O)NCCC(=O)N[C@@H](C)CNCCO (Butyryl-P[Nva(5-pentanoyl)][Aib][Aib][X1]L[Aib]L[βAla]-{NH((S)CH(Me)CH2NHC2H4OH)}) | 8.00 | 8.00 | 7.52 | 8.00 |
| CCCCCCC(=O)CCC[C@H](NC(=O)[C@@H]1CCCN1C(=O)CCC)C(=O)NC(C)(C)C(=O)NC(C)(C)C(=O)N[C@@H](C[C@H](C)CCCCCC)C(=O)N[C@@H](CC(C)C)C(=O)NC(C)(C)C(=O)N[C@@H](CC(C)C)C(=O)NCCC(=O)N[C@@H](C)CNCCO (Butyryl-P[X5][Aib][Aib][X1]L[Aib]L[βAla]-{NH((S)CH(Me)CH2NHC2H4OH)}) | 8.30 | 8.10 | 7.74 | 8.22 |
| CCCCCC[C@@H](C)C[C@H](NC(=O)C(C)(C)NC(=O)C(C)(C)NC(=O)[C@H](CCCCO)NC(=O)[C@@H]1CCCN1C(=O)CCC)C(=O)N[C@@H](CC(C)C)C(=O)NC(C)(C)C(=O)N[C@@H](CC(C)C)C(=O)NCCC(=O)N[C@@H](C)CNCCO (Butyryl-P[X7][Aib][Aib][X1]L[Aib]L[βAla]-{NH((S)CH(Me)CH2NHC2H4OH)}) | 7.55 | 7.60 | 7.23 | 7.85 |
| CCCCCC[C@@H](C)C[C@H](NC(=O)C(C)(C)NC(=O)C(C)(C)NC(=O)[C@H](CCCC(O)CC(=O)CC)NC(=O)[C@@H]1CCCN1C(=O)CCC)C(=O)N[C@@H](CC(C)C)C(=O)NC(C)(C)C(=O)N[C@@H](CC(C)C)C(=O)NCCC(=O)N[C@@H](C)CNCCO (stereo partly drawn) (Butyryl-P[X9][Aib][Aib][X1]L[Aib]L[βAla]-{NH((S)CH(Me)CH2NHC2H4OH)}) | 6.72 | 7.15 | 6.30 | 7.10 |
| CCCCCC[C@@H](C)C[C@H](NC(=O)C(C)(C)NC(=O)C(C)(C)NC(=O)[C@H](CCO)NC(=O)[C@@H]1CCCN1C(=O)CCC)C(=O)N[C@@H](CC(C)C)C(=O)NC(C)(C)C(=O)N[C@@H](CC(C)C)C(=O)NCCC(=O)N[C@@H](C)CNCCO (Butyryl-P[hSer][Aib][Aib][X1]L[Aib]L[βAla]-{NH((S)CH(Me)CH2NHC2H4OH)}) | 7.52 | 7.52 | 6.97 | 7.70 |

Results, then the compound that gave them:

| pIC50 [1] | pIC50 [2] | pIC50 [3] | pIC50 [4] | SMILES |
| --- | --- | --- | --- | --- |
| 6.90 | 6.95 | 6.49 | 6.71 | CCCCCC[C@@H](C)C[C@H](NC(=O)C(C)(C)NC(=O)C(C)(C)NC(=O)[C@H](C[C@H](C)C[C@H](O)CCCC)NC(=O)[C@@H]1CCCN1C(=O)CCC)C(=O)N[C@@H](CC(C)C)C(=O)NC(C)(C)C(=O)N[C@@H](CC(C)C)C(=O)NCCC(=O)N[C@@H](C)CNCCO (Butyryl-P[X2][Aib][Aib][X1]L[Aib]L[βAla]-{NH((S)CH(Me)CH2NHC2H4OH)}) |
| 8.10 | 7.96 | 7.46 | 8.15 | CCCCCC[C@@H](C)C[C@H](NC(=O)C(C)(C)NC(=O)C(C)(C)NC(=O)[C@H](C[C@H](C)C[C@H](O)CC(=O)CC)NC(=O)[C@@H]1CCCN1C(=O)CCC)C(=O)N[C@@H](CC(C)C)C(=O)NC(C)(C)C(=O)N[C@@H](CC(C)C)C(=O)NCCC(=O)N[C@@H](C)CNCCO (Butyryl-P[X3][Aib][Aib][X1]L[Aib]L[βAla]-{NH((S)CH(Me)CH2NHC2H4OH)}) |
| 7.43 | 7.40 | 6.63 | 7.51 | CCCCCCCC[C@@H](C)C[C@H](NC(=O)[C@@H]1CCCN1C(=O)CCC)C(=O)NC(C)(C)C(=O)NC(C)(C)C(=O)N[C@@H](C[C@H](C)CCCCCC)C(=O)N[C@@H](CC(C)C)C(=O)NC(C)(C)C(=O)N[C@@H](CC(C)C)C(=O)NCCC(=O)N[C@@H](C)CNCCO (Butyryl-P[X4][Aib][Aib][X1]L[Aib]L[βAla]-{NH((S)CH(Me)CH2NHC2H4OH)}) |
| 6.63 | 6.53 | < 6.30 | 6.58 | CCCCCC[C@@H](C)C[C@H](NC(=O)C(C)(C)NC(=O)C(C)(C)NC(=O)[C@H](C[C@H](C)C[C@@H](O)CCCC)NC(=O)[C@@H]1CCCN1C(=O)CCC)C(=O)N[C@@H](CC(C)C)C(=O)NC(C)(C)C(=O)N[C@@H](CC(C)C)C(=O)NCCC(=O)N[C@@H](C)CNCCO (Butyryl-P[X6][Aib][Aib][X1]L[Aib]L[βAla]-{NH((S)CH(Me)CH2NHC2H4OH)}) |
| 8.30 | 8.10 | 7.49 | 8.30 | CCCCCC[C@@H](C)C[C@H](NC(=O)C(C)(C)NC(=O)C(C)(C)NC(=O)[C@H](C[C@H](C)C[C@@H](O)CC(=O)CC)NC(=O)[C@@H]1CCCN1C(=O)CCC)C(=O)N[C@@H](CC(C)C)C(=O)NC(C)(C)C(=O)N[C@@H](CC(C)C)C(=O)NCCC(=O)N[C@@H](C)CNCCO (Butyryl-P[X8][Aib][Aib][X1]L[Aib]L[βAla]-{NH((S)CH(Me)CH2NHC2H4OH)}) |
| 8.10 | 7.70 | 7.00 | 8.10 | CCCCCC[C@@H](C)C[C@H](NC(=O)C(C)(C)NC(=O)C(C)(C)NC(=O)[C@H](CCCC(O)CCCC)NC(=O)[C@@H]1CCCN1C(=O)CCC)C(=O)N[C@@H](CC(C)C)C(=O)NC(C)(C)C(=O)N[C@@H](CC(C)C)C(=O)NCCC(=O)N[C@@H](C)CNCCO (mixture of isomers) |
